Measured values from ChEMBL document CHEMBL1138351, “Small, potent, and selective diaryl phosphonate inhibitors for urokinase-type plasminogen activator with in vivo antimetastatic properties” (J Med Chem, 2007).

Key:
[1] = Antimetastatic activity against Brown Norwegian rat bearing BN472 tumor assessed as decrease in number of lung foci at 1 mg/kg, ip administered once daily after 4 days of tumor transplantation for 17 to 18 days relative to control; format: functional; design: scale not given: the % may be the effect or the level left; conditions: route intraperitoneal
In short: (§1)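 BN472 breast tumours implanted orthotopically in rats and left to grow three days. From day 4, compounds were given i.p. daily for 17–18 days at 0.1 or 1 mg/kg. Controls received vehicle i.p. only. Lung foci were counted and axillary lymph nodes weighed at the end of treatment. Groups were compared with control at an unadjusted significance level of P 0.05.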

Rattus norvegicus [2] = assay: Toxicity in Brown Norwegian rat bearing BN472 tumor assessed as increase in kidney weight at 1 mg/kg, ip administered once daily after 4 days of tumor transplantation for 17 to 18 days relative to control; format: organism-based; design: dose 1 mg/kg, route intraperitoneal; conditions: in vivo
In short: (§2)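 Orthotopic BN472 breast tumour model in rats. Daily i.p. dosing at 0.1 or 1 mg/kg started on day 4 and ran 17–18 days, with vehicle-only i.p. controls. Side effects were assessed from body weight and the weights of several organs, compared with controls.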

[3] = Chemical stability assessed as half life of hydrolysis at pH 1; format: physicochemical; conditions: buffer
Rattus norvegicus [4] = assay: Toxicity in Brown Norwegian rat bearing BN472 tumor assessed as decrease in spleen weight at 1 mg/kg, ip administered once daily after 4 days of tumor transplantation for 17 to 18 days relative to control; format: organism-based; design: dose 1 mg/kg, route intraperitoneal; scale not given: the % may be the effect or the level left; conditions: in vivo; in short: as §2
[5] = Stability in human plasma after 3 hrs; format: ADME, cell-free; conditions: read-out: Stability
In short: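 Compound was added from 10 mM DMSO stock to human plasma at 200 µM final and shaken at 37 °C for up to 24 h. Aliquots were quenched in methanol and centrifuged. The supernatant was diluted with internal standard and analysed by LC/MS/MS in triplicate. Result is given as % parent compound remaining.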

[6] = Antitumor activity against Brown Norwegian rat bearing BN472 tumor assessed as reduction of tumor size at 1 mg/kg, ip administered once daily after 4 days of tumor transplantation for 17 to 18 days relative to control; format: functional; design: scale not given: the % may be the effect or the level left; conditions: route intraperitoneal
In short: (§3)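 Rats bearing orthotopic BN472 breast tumours (grown three days) were dosed i.p. daily from day 4 for 17–18 days at 0.1 or 1 mg/kg. Vehicle-only i.p. controls were included. Tumour size and tumour weight were measured at the end of the treatment period and compared with controls.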

Rattus norvegicus [7] = assay: Toxicity in Brown Norwegian rat bearing BN472 tumor assessed as decrease in liver weight at 0.1 mg/kg, ip administered once daily after 4 days of tumor transplantation for 17 to 18 days relative to control; format: organism-based; design: dose 0.1 mg/kg, route intraperitoneal; scale not given: the % may be the effect or the level left; conditions: in vivo; in short: as §2
Rattus norvegicus [8] = assay: Toxicity in Brown Norwegian rat bearing BN472 tumor assessed as decrease in liver weight at 1 mg/kg, ip administered once daily after 4 days of tumor transplantation for 17 to 18 days relative to control; format: organism-based; design: dose 1 mg/kg, route intraperitoneal; scale not given: the % may be the effect or the level left; conditions: in vivo; in short: as §2
[9] = biological target: Urokinase-type plasminogen activator (Mus musculus, UniProt P06869); assay: Inhibition of mouse uPA
[10] = Antimetastatic activity against Brown Norwegian rat bearing BN472 tumor assessed as reduction of axillary lymph node weight at 0.1 mg/kg, ip administered once daily after 4 days of tumor transplantation for 17 to 18 days relative to control; format: functional; design: scale not given: the % may be the effect or the level left; conditions: route intraperitoneal; in short: as §1
[11] = biological target: Urokinase-type plasminogen activator (Homo sapiens, UniProt P00749)
Rattus norvegicus [12] = assay: Toxicity in Brown Norwegian rat bearing BN472 tumor assessed as increase in kidney weight at 0.1 mg/kg, ip administered once daily after 4 days of tumor transplantation for 17 to 18 days relative to control; format: organism-based; design: dose 0.1 mg/kg, route intraperitoneal; conditions: in vivo; in short: as §2
[13] = Antimetastatic activity against Brown Norwegian rat bearing BN472 tumor assessed as reduction of axillary lymph node weight at 1 mg/kg, ip administered once daily after 4 days of tumor transplantation for 17 to 18 days relative to control; format: functional; design: scale not given: the % may be the effect or the level left; conditions: route intraperitoneal; in short: as §1
Plasminogen [14] = biological target: Plasminogen (Homo sapiens, UniProt P00747); assay: Inhibition of human plasmin
In short: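 Plasmin from human plasma at about 5 mU was preincubated with inhibitor (0–250 µM final) for 15 min at 37 °C. Substrate was S-2366 at 580 µM in Tris pH 7.4. Initial rate was read at 405 nm, in duplicate. IC50 came from a four-parameter logistic fit.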

[15] = Chemical stability assessed as half life of hydrolysis at pH 7.4; format: physicochemical; conditions: buffer
[16] = Apparent solubility in phosphate buffered saline at pH 7.4 after 2 hrs; format: ADME
In short: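 Compounds were serially diluted from 10 mM DMSO stock into PBS pH 7.4 (2% DMSO final), giving 1–200 µM final at eight concentrations, in duplicate. Incubation was 2 h at 37 °C. Solubility was taken as the onset of increased absorbance at 620 nm.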

Rattus norvegicus [17] = assay: Toxicity in Brown Norwegian rat bearing BN472 tumor assessed as effect on body weight at 1 mg/kg, ip administered once daily after 4 days of tumor transplantation for 17 to 18 days relative to control; format: organism-based; design: dose 1 mg/kg, route intraperitoneal; conditions: in vivo; in short: as §2
[18] = Antitumor activity aganist Brown Norwegian rat bearing BN472 tumor assessed as reduction of tumor size at 0.1 mg/kg, ip administered once daily after 4 days of tumor transplantation for 17 to 18 days relative to control; format: functional; design: scale not given: the % may be the effect or the level left; conditions: route intraperitoneal; in short: as §3
Rattus norvegicus [19] = assay: Toxicity in Brown Norwegian rat bearing BN472 tumor assessed as increase in uterus weight at 1 mg/kg, ip administered once daily after 4 days of tumor transplantation for 17 to 18 days relative to control; format: organism-based; design: dose 1 mg/kg, route intraperitoneal; conditions: in vivo; in short: as §2
Prothrombin [20] = biological target: Prothrombin (Rattus norvegicus, UniProt P18292); assay: Inhibition of rat thrombin
Prothrombin [21] = biological target: Prothrombin (Homo sapiens, UniProt P00734); assay: Inhibition of human thrombin
In short: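 Human plasma thrombin was assayed at 37 °C in Tris pH 8.3. […] Initial rate was read at 405 nm, in duplicate. IC50 was obtained from a four-parameter logistic fit.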

Plasminogen [22] = biological target: Plasminogen (Rattus norvegicus, UniProt Q01177); assay: Inhibition of rat plasmin
[23] = Antimetastatic activity against Brown Norwegian rat bearing BN472 tumor assessed as reduction of interpectoral lymph node weight at 1 mg/kg, ip administered once daily after 4 days of tumor transplantation for 17 to 18 days relative to control; format: functional; design: scale not given: the % may be the effect or the level left; conditions: route intraperitoneal
[24] = Chemical stability assessed as half life of hydrolysis at pH 4; format: physicochemical; conditions: buffer
Rattus norvegicus [25] = assay: Toxicity in Brown Norwegian rat bearing BN472 tumor assessed as effect on body weight at 0.1 mg/kg, ip administered once daily after 4 days of tumor transplantation for 17 to 18 days relative to control; format: organism-based; design: dose 0.1 mg/kg, route intraperitoneal; conditions: in vivo; in short: as §2
[26] = Antimetastatic activity against Brown Norwegian rat bearing BN472 tumor assessed as reduction of interpectoral lymph node weight at 0.1 mg/kg, ip administered once daily after 4 days of tumor transplantation for 17 to 18 days relative to control; format: functional; design: scale not given: the % may be the effect or the level left; conditions: route intraperitoneal
[27] = Chemical stability assessed as half life of hydrolysis at pH 8.8; format: physicochemical; conditions: buffer
[28] = Antitumor activity against Brown Norwegian rat bearing BN472 tumor assessed as reduction of tumor weight at 1 mg/kg, ip administered once daily after 4 days of tumor transplantation for 17 to 18 days relative to control; format: functional; design: scale not given: the % may be the effect or the level left; conditions: route intraperitoneal; in short: as §3
Plasminogen [29] = biological target: Plasminogen (Mus musculus, UniProt P20918); assay: Inhibition of mouse plasmin
[30] = biological target: Urokinase-type plasminogen activator (Rattus norvegicus, UniProt P29598); assay: Inhibition of rat uPA
Rattus norvegicus [31] = assay: Toxicity in Brown Norwegian rat bearing BN472 tumor assessed as decrease in spleen weight at 0.1 mg/kg, ip administered once daily after 4 days of tumor transplantation for 17 to 18 days relative to control; format: organism-based; design: dose 0.1 mg/kg, route intraperitoneal; scale not given: the % may be the effect or the level left; conditions: in vivo; in short: as §2
Rattus norvegicus [32] = assay: Toxicity in Brown Norwegian rat bearing BN472 tumor assessed as increase in uterus weight at 0.1 mg/kg, ip administered once daily after 4 days of tumor transplantation for 17 to 18 days relative to control; format: organism-based; design: dose 0.1 mg/kg, route intraperitoneal; conditions: in vivo; in short: as §2
Rattus norvegicus [33] = assay: Toxicity in Brown Norwegian rat bearing BN472 tumor assessed as decrease in adrenal weight at 0.1 mg/kg, ip administered once daily after 4 days of tumor transplantation for 17 to 18 days relative to control; format: organism-based; design: dose 0.1 mg/kg, route intraperitoneal; scale not given: the % may be the effect or the level left; conditions: in vivo; in short: as §2
Prothrombin [34] = biological target: Prothrombin (Mus musculus, UniProt P19221); assay: Inhibition of mouse thrombin
[35] = Antitumor activity aganist Brown Norwegian rat bearing BN472 tumor assessed as reduction of tumor weight at 0.1 mg/kg, ip administered once daily after 4 days of tumor transplantation for 17 to 18 days relative to control; format: functional; design: scale not given: the % may be the effect or the level left; conditions: route intraperitoneal; in short: as §3
[36] = Distribution coefficient, log D in octanol and phosphate buffer saline at pH 7.4; format: physicochemical; conditions: octanol/phosphate buffered saline
In short: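 A 10 mM DMSO stock was added to a 1:1 octanol/PBS pH 7.4 mixture. Measured in duplicate.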

[37] = Antimetastatic activity against Brown Norwegian rat bearing BN472 tumor assessed as decrease in number of lung foci at 0.1 mg/kg, ip administered once daily after 4 days of tumor transplantation for 17 to 18 days relative to control; format: functional; design: scale not given: the % may be the effect or the level left; conditions: route intraperitoneal; in short: as §1
Rattus norvegicus [38] = assay: Toxicity in Brown Norwegian rat bearing BN472 tumor assessed as increase in lung weight at 0.1 mg/kg, ip administered once daily after 4 days of tumor transplantation for 17 to 18 days relative to control; format: organism-based; design: dose 0.1 mg/kg, route intraperitoneal; conditions: in vivo; in short: as §2

Sequence of Plasminogen (Homo sapiens, UniProt P00747) (P00747 97-580 limits assumed): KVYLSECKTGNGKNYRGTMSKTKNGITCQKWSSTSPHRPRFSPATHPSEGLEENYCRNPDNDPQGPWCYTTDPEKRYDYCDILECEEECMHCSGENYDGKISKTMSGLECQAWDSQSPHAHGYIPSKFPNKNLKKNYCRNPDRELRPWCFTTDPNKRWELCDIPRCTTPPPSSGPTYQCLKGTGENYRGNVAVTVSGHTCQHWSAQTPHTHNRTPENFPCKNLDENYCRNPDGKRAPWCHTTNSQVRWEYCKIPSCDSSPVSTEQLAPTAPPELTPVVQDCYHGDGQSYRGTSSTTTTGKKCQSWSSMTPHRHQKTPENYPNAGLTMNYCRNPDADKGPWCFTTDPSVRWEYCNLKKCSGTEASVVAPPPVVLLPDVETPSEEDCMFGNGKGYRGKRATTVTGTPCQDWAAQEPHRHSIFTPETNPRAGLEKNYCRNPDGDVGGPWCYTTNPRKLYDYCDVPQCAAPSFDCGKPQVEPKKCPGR
Sequence of Plasminogen (Homo sapiens, UniProt P00747) (P00747 581-810 limits assumed): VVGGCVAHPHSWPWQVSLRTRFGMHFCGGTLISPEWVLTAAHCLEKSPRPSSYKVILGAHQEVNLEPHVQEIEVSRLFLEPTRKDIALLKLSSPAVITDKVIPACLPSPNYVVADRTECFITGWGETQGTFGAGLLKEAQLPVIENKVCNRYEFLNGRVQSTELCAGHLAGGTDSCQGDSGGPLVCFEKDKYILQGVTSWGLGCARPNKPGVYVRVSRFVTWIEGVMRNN
Sequence of Plasminogen (Rattus norvegicus, UniProt Q01177) (Q01177 97-581 limits assumed): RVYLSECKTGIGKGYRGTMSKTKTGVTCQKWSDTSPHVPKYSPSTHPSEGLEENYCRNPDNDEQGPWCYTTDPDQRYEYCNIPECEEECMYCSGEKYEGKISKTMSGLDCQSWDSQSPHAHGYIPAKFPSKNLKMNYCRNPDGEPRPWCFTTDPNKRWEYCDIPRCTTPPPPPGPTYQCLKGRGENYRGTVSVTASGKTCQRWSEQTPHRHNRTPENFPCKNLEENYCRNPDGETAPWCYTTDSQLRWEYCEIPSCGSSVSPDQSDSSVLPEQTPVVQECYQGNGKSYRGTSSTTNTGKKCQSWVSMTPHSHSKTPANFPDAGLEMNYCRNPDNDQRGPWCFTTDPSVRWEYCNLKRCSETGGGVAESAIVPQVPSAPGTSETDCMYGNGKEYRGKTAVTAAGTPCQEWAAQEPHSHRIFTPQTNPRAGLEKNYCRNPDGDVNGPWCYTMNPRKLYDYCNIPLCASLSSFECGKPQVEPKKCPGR
Sequence of Plasminogen (Rattus norvegicus, UniProt Q01177) (Q01177 582-812 limits assumed): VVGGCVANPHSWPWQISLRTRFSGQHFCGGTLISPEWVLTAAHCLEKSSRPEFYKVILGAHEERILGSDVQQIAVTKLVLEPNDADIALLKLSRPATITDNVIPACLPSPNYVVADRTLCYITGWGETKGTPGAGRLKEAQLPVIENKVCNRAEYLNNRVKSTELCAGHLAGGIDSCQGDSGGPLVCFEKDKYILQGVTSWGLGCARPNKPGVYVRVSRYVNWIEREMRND
Sequence of Plasminogen (Mus musculus, UniProt P20918) (P20918 98-581 limits assumed): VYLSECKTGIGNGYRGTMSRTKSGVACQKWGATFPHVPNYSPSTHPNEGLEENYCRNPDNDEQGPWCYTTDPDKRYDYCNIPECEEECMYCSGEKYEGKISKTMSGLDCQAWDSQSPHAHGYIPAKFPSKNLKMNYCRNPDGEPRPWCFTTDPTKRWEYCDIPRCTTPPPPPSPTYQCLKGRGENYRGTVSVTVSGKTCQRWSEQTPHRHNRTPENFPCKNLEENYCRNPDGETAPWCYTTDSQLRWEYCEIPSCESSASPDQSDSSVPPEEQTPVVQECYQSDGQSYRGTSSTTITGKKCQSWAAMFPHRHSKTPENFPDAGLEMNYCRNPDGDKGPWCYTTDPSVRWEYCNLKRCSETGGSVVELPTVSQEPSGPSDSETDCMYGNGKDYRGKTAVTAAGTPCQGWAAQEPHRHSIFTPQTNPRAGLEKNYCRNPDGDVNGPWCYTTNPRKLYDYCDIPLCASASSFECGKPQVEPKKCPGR
Sequence of Plasminogen (Mus musculus, UniProt P20918) (P20918 582-812 limits assumed): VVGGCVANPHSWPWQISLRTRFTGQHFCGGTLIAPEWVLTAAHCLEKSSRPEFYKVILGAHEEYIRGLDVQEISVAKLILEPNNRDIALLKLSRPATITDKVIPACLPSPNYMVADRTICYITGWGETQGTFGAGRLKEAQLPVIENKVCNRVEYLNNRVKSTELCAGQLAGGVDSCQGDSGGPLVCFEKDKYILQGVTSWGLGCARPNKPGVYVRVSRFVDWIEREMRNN
Sequence of Urokinase-type plasminogen activator (Mus musculus, UniProt P06869) (P06869 21-178 limits assumed): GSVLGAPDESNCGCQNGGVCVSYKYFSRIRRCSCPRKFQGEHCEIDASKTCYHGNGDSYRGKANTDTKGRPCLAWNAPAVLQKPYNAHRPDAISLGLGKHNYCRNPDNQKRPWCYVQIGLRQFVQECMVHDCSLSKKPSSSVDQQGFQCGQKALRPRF
Sequence of Urokinase-type plasminogen activator (Mus musculus, UniProt P06869) (P06869 180-433 limits assumed): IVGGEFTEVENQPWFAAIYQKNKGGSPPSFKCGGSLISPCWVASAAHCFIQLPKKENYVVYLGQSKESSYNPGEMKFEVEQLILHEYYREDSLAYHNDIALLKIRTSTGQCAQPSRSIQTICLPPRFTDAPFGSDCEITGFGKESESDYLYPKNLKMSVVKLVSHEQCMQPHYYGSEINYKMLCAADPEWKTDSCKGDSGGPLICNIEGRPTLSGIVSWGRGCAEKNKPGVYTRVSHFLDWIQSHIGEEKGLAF
Sequence of Urokinase-type plasminogen activator (Rattus norvegicus, UniProt P29598) (P29598 20-177 limits assumed): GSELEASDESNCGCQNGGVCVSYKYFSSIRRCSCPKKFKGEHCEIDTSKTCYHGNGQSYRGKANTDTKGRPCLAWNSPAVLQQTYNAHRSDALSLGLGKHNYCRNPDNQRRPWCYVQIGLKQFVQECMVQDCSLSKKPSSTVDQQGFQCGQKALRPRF
Sequence of Urokinase-type plasminogen activator (Rattus norvegicus, UniProt P29598) (P29598 179-432 limits assumed): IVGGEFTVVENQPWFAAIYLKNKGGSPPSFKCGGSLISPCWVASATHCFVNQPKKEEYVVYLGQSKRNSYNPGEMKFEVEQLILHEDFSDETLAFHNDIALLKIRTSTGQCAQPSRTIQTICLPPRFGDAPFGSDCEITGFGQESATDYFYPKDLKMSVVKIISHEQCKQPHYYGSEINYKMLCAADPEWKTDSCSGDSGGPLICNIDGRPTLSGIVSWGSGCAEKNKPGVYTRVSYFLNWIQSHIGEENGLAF

Structure (SMILES): COC(=O)NC(Cc1ccc(NC(=N)N)cc1)P(=O)(Oc1ccccc1)Oc1ccccc1 (stereo not drawn)
- Activity [1]: 61%
- Activity (Rattus norvegicus [2]): 8%
- half-life [3]: > 336 h
- Activity (Rattus norvegicus [4]): 12%
- remaining at 3 h [5]: 63%
- Activity [6]: 11%
- Activity (Rattus norvegicus [7]): 2%
- Activity (Rattus norvegicus [8]): 3%
- IC50 [9]: 0.032 µM
- Activity [10]: 46%
- Kapp [11]: 62000 M⁻¹ s⁻¹
- Activity (Rattus norvegicus [12]): 3%
- Activity [13]: 61%
- IC50 (Plasminogen [14]): 13 µM
- half-life [15]: 120 h
- solubility at 2 h [16]: > 200 µM
- Activity (Rattus norvegicus [17]): 169.5 g
- Activity [18]: 17%
- Activity (Rattus norvegicus [19]): 36%
- IC50 (Prothrombin [20]): > 100 µM
- IC50 (Prothrombin [21]): 17 µM
- IC50 (Plasminogen [22]): 15 µM
- Activity [23]: 8%
- half-life [24]: > 336 h
- Activity (Rattus norvegicus [25]): 168.5 g
- Activity [26]: 10%
- half-life [27]: 6 h
- Activity [28]: 9%
- IC50 (Plasminogen [29]): 25 µM
- IC50 [30]: 0.0195 µM
- Activity (Rattus norvegicus [31]): 17%
- Activity (Rattus norvegicus [32]): 30%
- Activity (Rattus norvegicus [33]): 3%
- IC50 (Prothrombin [34]): 42 µM
- Activity [35]: 27%
- logD [36]: 1.1
- Activity [37]: 29%
- Activity (Rattus norvegicus [38]): 3%
